TCR CD3 inh = human TCR-CD3 binding inhibition; TAMRA-labeled TCR probe fluorescence, biochemical; inhibition, % at 9.4 µM; 0.37% of 360,000 active; AID 651800;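 also: recombinant mutant TCR 2C K166C tagged with TAMRA read by polarization; 0% = receptor in buffer alone and 100% = receptor with positive control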
ABHD4 inh = ABHD4 (mouse) inhibition, primary FP screen | purified mABHD4, FP-Rh probe fluorescence polarization | inhibition, % at 8.92 µM | AID 720543 | Q8VD66 | 0.54% of 370,000 active;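 active = inhibition exceeding the mean over every tested compound plus 3 SD, cut at about 30% in these data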;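 also: 0% = plate median of compound wells and 100% = S159A mutant with DMSO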
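assay system = mABHD4 protein | compound dosing = single nominal dose of 8.92 µM, 0.89% DMSO final | read-out basis = percent inhibition of probe binding, normalized to plate controls | schedule = Enzyme–compound pre-incubation 45 min, then probe 60 min, both 25 °C | detection = fluorescence polarization, excitation 525 nm, emission 598 nm, BODIPY TMR filters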
SIAE primary = human SIAE inhibition, primary screen; Q9HAT2; SIAE FP-Rh probe binding, fluorescence polarization; inhibition, % at 9.66 µM; 0.69% of 370,000 active; AID 1053197;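 active = inhibition above a cutoff: mean of compounds within the control limits plus 3 SD of those, cut at about 17% in these data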;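 also: 0% = plate median of compound wells and 100% = probe without SIAE protein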
Target sequence (Q9HAT2 whole entry, looked up): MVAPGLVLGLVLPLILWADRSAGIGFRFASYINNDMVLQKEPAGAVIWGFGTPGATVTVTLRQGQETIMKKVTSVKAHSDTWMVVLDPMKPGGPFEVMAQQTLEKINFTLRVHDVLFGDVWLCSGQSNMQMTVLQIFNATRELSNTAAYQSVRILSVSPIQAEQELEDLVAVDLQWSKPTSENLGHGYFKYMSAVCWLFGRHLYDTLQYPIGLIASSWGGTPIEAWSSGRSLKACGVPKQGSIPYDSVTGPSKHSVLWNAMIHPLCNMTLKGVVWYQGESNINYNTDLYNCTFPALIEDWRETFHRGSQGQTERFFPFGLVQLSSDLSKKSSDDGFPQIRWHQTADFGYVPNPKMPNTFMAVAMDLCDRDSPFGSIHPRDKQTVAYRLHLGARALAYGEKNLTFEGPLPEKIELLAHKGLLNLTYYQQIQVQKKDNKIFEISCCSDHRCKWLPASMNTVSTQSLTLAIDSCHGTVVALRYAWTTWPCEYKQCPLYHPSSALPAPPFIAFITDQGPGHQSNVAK
pPAFAH FP inh = pPAFAH (human) enzyme inhibition; 1.5% of 330,000 active; inhibition, % at 3.39 µM; recombinant pPAFAH, FP-rhodamine probe fluorescence polarization; Q13093;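 active = inhibition above the mean inhibition across the screen plus 3 SD, cut at about 25% in these data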;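 also: inhibitors block binding of the rhodamine activity-based probe so polarization drops; 0% = enzyme with DMSO and 100% = wells lacking pPAFAH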
HTRA1 inhibitor = inhibitors of human serine peptidase HTRA1; 0.5% of 340,000 active; recombinant HTRA1, FP-rhodamine activity-based probe, fluorescence polarization; inhibition, % at 5.96 µM; Q92743; in the data active = inhibition above about 36%;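 also: 0% = enzyme with DMSO and 100% = wells lacking enzyme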
BSA probe FL = interferes with TAMRA-BSA probe, flagging TCR-CD3 hits. shares compounds with TCR CD3 inh. TAMRA-labeled BSA probe fluorescence counterscreen. inhibition, % at 9.4 µM. 10% of 1,200 active; in the data active = inhibition above about 23%;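 also: 0% = buffer low control and 100% = reference high control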
TCR-CD3 inh conf = TCR-CD3 interaction inhibition, confirmation; TAMRA-labeled TCR probe fluorescence binding assay; shares compounds with TCR CD3 inh; 48% of 1,200 active; inhibition, % at 9.4 µM; AID 652036
* marks the source's active call; other numbers are inactive results; · = not tested or not shown. Most compounds without a hit are left out; they make up all but 2.3% or so of the library. Rule as the data show it, unless noted: active = inhibition above about 19%; inactive = the rest.

SMILES	TCR CD3 inh	ABHD4 inh	SIAE primary	pPAFAH FP inh	HTRA1 inhibitor	BSA probe FL	TCR-CD3 inh conf
O=C(NNC(=O)C1CCN(S(=O)(=O)c2ccc(Cl)cc2)CC1)c1ccccc1O	34.0*	-1.1	4.4	6.0	19.2	-3.0	31.2*
O=C1NC[C@H](CCCCN2C[C@H](Cc3ccc(O)cc3)N(CCC3CCCCC3)C(=O)C2=O)N(CCC2CCCCC2)C1=O	-5.5	-8.1	3.7	·	·	·	·
O=C(N/N=C/c1cccc([N+](=O)[O-])c1)c1ccc(COc2ccccc2-c2ccccc2)cc1	49.8*	-7.2	-19.4	11.8	-27.3	21.3	50.2*
O=C(Nc1cccc(NC(=O)c2ccc(-c3ccc(Br)cc3)o2)c1)c1ccco1	55.8*	-56.3	-91.2	-29.5	-76.0	24.5*	44.3*
CCOc1cc(-c2cc(-c3ccc(C)cc3)nc(N)c2C#N)ccc1O	-1.6	-40.8	-12.2	10.3	-20.8	·	·
COC(=O)[C@]12C[C@H](CC(=O)NCc3cccc4ccccc34)C(=O)N(Cc3cccc4ccccc34)C1=C[C@H](C1CCCC1)O[C@@H]2C	·	-13.1	-3.2	·	·	·	·
O=C(O)C1CCN(c2ccc(Cl)nn2)CC1	-1.3	1.4	0.7	-2.6	-3.0	·	·
C[C@@H]1CCCCO[C@@H](CN(C)CC2CC2)[C@@H](C)CN([C@H](C)CO)C(=O)c2cc(N(C)C)ccc2O1	·	·	·	·	11.1	·	·
Oc1[nH]c2ccc(Br)cc2c1N=NC(=S)Nc1ccc(F)cc1	6.2	10.0	-0.4	12.7	4.6	·	·
CCOC(=O)C1=C(CC)Nc2ccccc2N=C1NC(=O)Nc1ccc(Cl)c(Cl)c1	78.8*	-99.9	-100.6	-60.1	-93.1	20.1	53.6*
CCOC(=O)N(C)[C@H]1C[C@H]2c3[nH]c4cccc(-c5cccc(F)c5)c4c3CCN2C(=O)[C@H]1[C@H](C)O	·	-2.0	8.5	·	·	·	·
Cc1nonc1NC(=O)CSc1nc(C23CC4CC(CC(C4)C2)C3)nc2ccccc12	20.2*	-3.9	-6.8	-5.4	-5.5	3.9	9.2
O=C(N/N=C/c1ccoc1)c1cc(O)cc(O)c1	20.1*	15.5	9.1	18.2	12.7	-3.5	22.6*
Cc1nc2ccccc2c(=O)n1/N=C/c1ccccc1O	-8.2	0.1	4.1	1.4	-3.0	·	·
COc1ccc(N2CCN(CCNS(=O)(=O)c3ccc(Br)s3)CC2)cc1	·	3.7	-0.9	·	·	·	·
O=C(N/N=C/c1ccncc1)c1cccs1	·	·	·	3.4	2.6	·	·
COc1ccc(-n2c(COc3ccc(C)cc3)nnc2SCC(=O)O)cc1	31.2*	16.7	-2.6	-4.2	-1.4	12.9	7.1
CC(C)c1ccc(N2C(=O)/C(=C/N(C)C)SC2=S)cc1	66.7*	-134.5	-87.7	29.5*	6.4	149.6*	131.8*
COc1cc(CNCCN2CCOCC2)ccc1OCc1ccc(Cl)cc1Cl	-3.4	8.8	-0.6	10.3	1.4	·	·
COCCn1c(=NC(=O)c2cc(-c3cccs3)nc3ccccc23)sc2cc(S(N)(=O)=O)ccc21	28.6*	-113.0	-118.1	-30.1	-139.3	1.8	21.2*
C#CCNC(=O)C[C@H]1C(=O)N(CC=C)C2=CCCC[C@@]21C(=O)OCC	·	6.1	-6.1	·	·	·	·
COc1ccc(C(=O)NC(=S)NNC(=O)c2cccnc2)cc1	24.5*	5.3	4.5	7.6	8.2	-0.9	18.4
COc1cc([N+](=O)[O-])cc(/C=N/NC(=O)c2cc(C)nc3ccccc23)c1O	23.5*	19.0	-3.9	14.5	6.0	-5.7	23.2*
COc1ccc(OC)c(C2C(C#N)=C(N)Oc3cc(C)[nH]c(=O)c32)c1 (stereo not drawn)	-1.8	5.5	-0.7	1.9	3.9	·	·
CCOP(=O)(OCC)C(NC(=O)Nc1ccc(Cl)cc1)C(=O)N(CC)CC (stereo not drawn)	21.5*	-3.1	-6.8	-3.8	-1.7	0.1	1.0
SMILES	TCR CD3 inh	ABHD4 inh	SIAE primary	pPAFAH FP inh	HTRA1 inhibitor	BSA probe FL	TCR-CD3 inh conf
COc1ccccc1OCC(=O)Nc1ccc(NC(=O)COc2ccccc2OC)cc1	0.3	-2.7	-2.0	-1.8	-12.5	·	·
Cc1ccc(Cn2ccsc2=NC(=O)COC(=O)c2ccc(NC(=O)CC#N)cc2)cc1	27.0*	1.6	-14.2	7.2	-49.4	7.9	6.3
O=C(N/N=C/c1cc([N+](=O)[O-])ccc1O)c1cccc(N2CCCC2=O)c1	46.0*	11.1	2.2	8.6	-4.0	-9.9	37.1*
COc1ccccc1NC(=O)NNC(=O)c1ccc2ccccc2c1O	35.6*	11.0	7.1	·	12.1	-12.0	25.1*
COc1cc(NC(=O)C(OC(=O)CNC(=O)c2ccccc2)c2ccccc2)cc(C(F)(F)F)c1 (stereo not drawn)	·	-44.5	-19.8	·	·	·	·
N#Cc1cccc(NC(=O)CSc2sc3c(O)cc(=O)[nH]c3c2C#N)c1	11.1	-39.3	-42.1	0.0	-11.9	·	·
COC(=O)[C@@]1(Cc2ccc(OC)cc2)[C@H]2c3cc(C(=O)N4CCCC4)n(Cc4ccc(C)o4)c3C[C@H]2CN1C(=O)c1ccccc1	60.1*	2.9	-2.0	·	·	0.0	-2.8
Cn1nnnc1SCC(=O)Nc1cc(C(C)(C)C)nn1-c1ccccc1	-0.8	-1.8	-1.9	1.4	-1.6	·	·
COC(=O)c1ccc2c(=O)n(CCCCCC(=O)N3CCN(c4ccccc4)CC3)c(=O)[nH]c2c1	-5.1	2.3	4.3	-0.9	2.3	·	·
Cc1ccc(S(=O)(=O)N2CCC(C(=O)N[C@@H](Cc3ccccc3)C(=O)O)CC2)cc1	1.1	-4.9	8.4	2.6	7.9	·	·
COc1ccc(-n2c(Cc3cccs3)nnc2SCC(=O)Nc2ccc(OCc3ccccc3)cc2)cc1	·	-26.7	-13.6	·	·	·	·
COc1cc(OC)cc(C(=O)N/N=C/c2ccc(OC)c(COc3ccc4ccccc4c3)c2)c1	39.6*	-83.0	-84.0	-21.0	-89.4	9.3	34.6*
CCCOc1ccc(C(=O)NNC(=S)NC(=O)c2ccco2)cc1	19.8*	5.0	2.4	9.6	9.6	-13.2	13.9
C[C@H]1[C@@H](NC(=O)c2ccc(C(F)(F)F)cc2)CC[C@@]23CCCN2C(=O)CCC[C@@H]13	·	1.6	4.5	·	·	·	·
C/C(=N\NC(=O)c1ccccc1O)C1CC1	25.4*	4.5	0.4	1.7	13.0	40.9*	23.1*
Cc1ccccc1C(=O)NNC(=S)NC(=O)c1cccnc1	25.8*	-1.1	0.4	-0.8	10.6	-3.3	20.0*
COc1ccc(NC(=O)NNC(=O)c2ccc3ccccc3c2O)cc1OC	50.9*	8.7	16.5	4.8	-0.6	-7.2	46.0*
O=C(N/N=C/c1cn(-c2ccccc2)nc1-c1cc2ccccc2o1)c1c[nH]c2ccccc12	24.9*	-60.8	-82.3	3.1	-94.2	11.1	15.8
COc1ccccc1CNC(=O)C[C@H]1CC[C@H]2[C@H](COc3ccc(NS(=O)(=O)c4ccc(C)cc4)cc3C(=O)N2C)O1	·	14.7	7.5	·	·	·	·
CCc1ccc(NC(=O)NNC(=O)c2ccc3ccccc3c2O)cc1	22.2*	5.9	15.3	·	10.5	5.9	28.9*
COc1cc(C2Nc3ccc4ncccc4c3C3=C2C(=O)CCC3)cc(OC)c1O (stereo not drawn)	5.3	4.2	-0.1	7.1	14.9	·	·

Source: PubChem BioAssay
